# SR-BI uptake up – activators of SR-BI mediated DiI-HDL uptake, primary screen, ldlA[mSR-BI] CHO cells, DiI fluorescence | 0.096% of 320,000 active | 3 h; 100 = double the neutral-control signal | activation, % at 12.5 µM;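 active means mean replicate activation of at least 60% and every replicate at or above 60%; inconclusive means mean or all-replicate condition met, but not both; inactive means mean below 60% and not all replicates reaching 60%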;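 further: 0% = median plate neutral-control signal and 100% = twice that signal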
#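 Assay system: LDL receptor-deficient CHO ldlA cells overexpressing murine SR-BI / Medium: BSA-supplemented, HEPES-buffered Ham's F12, pH 7.4 / Probe or stimulus: DiI-labelled HDL at 10 µg/mL final / Timing: compound with DiI-HDL co-incubation, 3 h at 37 °C / Technique: bottom-read cell fluorescence after medium removal, ex 550/em 595 nm / Measure: HDL uptake via cellular fluorescence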
# CDK5 inh – inhibitors of human CDK5/p35 kinase, primary screen, biochemical, single concentration. Cyclin-dependent kinase 5 (Homo sapiens) + Cyclin-dependent kinase 5 activator 1 (Homo …. Recombinant CDK5/p35, ADP-Glo luminescence, 60 min. inhibition, % at 10 µM. 0.01% of 330,000 active;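 active means highest replicate inhibition of at least 50% and at least 75% of replicates reaching 50%; inconclusive means only one of the two criteria met; inactive means both criteria failed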;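 further: plate controls were DMSO neutral control for no effect and GW8510 at 10 µM for full effect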
# SR-BI HDL uptake – inhibitors of SR-BI mediated HDL lipid uptake, primary screen, ldlA[mSR-BI] cells, fluorescence, single point. Scavenger receptor class B member 1 (Mus musculus), Q61009. ldlA[mSR-BI] CHO cells, DiI-HDL uptake fluorescence, 3 h. inhibition, % at 12.5 µM. 0.96% of 320,000 active;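 active means mean replicate inhibition of at least 70% and a set share of replicates each scoring 70 or more; inconclusive means meets just one of the two criteria; inactive means fails both criteria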;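 further: 0% = median of neutral control wells and 100% = median of positive control wells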
# NSD2 inh – NSD2 histone methyltransferase inhibitors, primary screen, biochemical, AlphaScreen, single concentration, set 2; Histone-lysine N-methyltransferase NSD2 (Homo sapiens), O96028; NSD2 peptide methylation, 120 min; inhibition, % at 12.5 µM; 0.54% of 310,000 active
# dFosB activator – activators of delta FosB homodimer, primary screen, biochemical, fluorescence polarization, TAMRA-CDK5 oligo, single point. activation, % at 25 µM. purified delta FosB; percent of positive-control signal above neutral wells. Protein FosB (Mus musculus), P13346. 0.99% of 340,000 active;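 active means mean activation above about 17%, with every replicate also reaching it, limit read from the data, passing the limit was not always enough; inconclusive means only one of the two conditions met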
# Target sequence (P13346 whole entry, looked up): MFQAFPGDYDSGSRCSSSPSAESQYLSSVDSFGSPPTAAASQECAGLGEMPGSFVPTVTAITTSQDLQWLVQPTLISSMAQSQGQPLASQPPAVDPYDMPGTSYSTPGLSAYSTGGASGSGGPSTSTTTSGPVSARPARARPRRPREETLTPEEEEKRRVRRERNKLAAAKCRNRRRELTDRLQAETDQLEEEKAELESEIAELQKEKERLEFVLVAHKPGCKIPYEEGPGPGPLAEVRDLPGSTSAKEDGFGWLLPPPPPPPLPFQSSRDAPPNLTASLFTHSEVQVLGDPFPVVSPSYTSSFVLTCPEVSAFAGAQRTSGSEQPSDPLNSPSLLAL
# DYRK1A inh – rat Dyrk1A kinase inhibitors, primary screen, biochemical, single point, plate reader; 0.43% of 310,000 active; Dual specificity tyrosine-phosphorylation-regulated kinase 1A (Rattus norvegicus), Q63470; ADP-Glo luminescence, NFATc1 peptide; AID 504441, 2011; inhibition, % at 12.5 µM;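 further: plate controls were vehicle with enzyme for no effect and no enzyme for full effect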
# DiI quencher – quenches DiI-HDL fluorescence, an SR-BI assay artifact | 20% of 470 active | shares compounds with SR-BI HDL uptake | AC50, µM (doses to about 35 µM), for the others: at the top dose activity change, negative = quenching | AID 540326 | cell-free DiI-HDL fluorescence quenching, 30 min;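 active means quenching, a falling signal, with AC50 below a set limit tied to the top valid dose, actives reach about 32 µM in these data; inconclusive means no clear call, values can overlap the other calls; inactive means rising signal, and the rest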
# Numbers without * were called inactive; ? = inconclusive; / = not tested or not shown. The list is not random: actives were taken first. Their share in the collection is about 2.5%. Unless noted, no stated cut-off is given here; in the data, active means inhibition above about 50%; inactive means the rest.
SMILES,SR-BI uptake up,CDK5 inh,SR-BI HDL uptake,NSD2 inh,dFosB activator,DYRK1A inh,DiI quencher
Cc1[nH]c(C(=O)N/N=C/c2ccc(C(=O)O)cc2)c(C)c1C(=O)N/N=C/c1ccc(C(=O)O)cc1,19,-1,-19,2,6,3,/
O=C(NCc1ccccc1Cl)C1CCN(C(=O)c2sccc2-n2cccc2)CC1,-73,0,?,/,-6,-1,-1%
COc1ccc(NC(=O)Cn2c(=O)n(CC(=O)NCc3ccco3)c(=O)c3ccccc32)cc1OC,47,-1,-47,0,11,-4,/
N#Cc1c(/N=C/c2ccccc2)oc(-c2ccccc2)c1-c1ccccc1,-7,1,7,1,-5,0,/
CCCc1cc(Nc2cccc(OCC)c2)n2ncnc2n1,-17,2,17,0,-6,10,/
COC(=O)c1cc(NC(C)=O)ccc1N1CCOCC1,-10,-1,10,-2,4,-1,/
Cc1ccccc1C(=O)Nc1cc(NC(=O)c2ccccc2C)cc(C(=O)O)c1,11,0,-11,2,2,10,-3%
Cc1ccc2oc(-c3cccc(NC(=O)c4ccccn4)c3)nc2c1,-8,0,8,-5,-15,-4,/
CCC(=O)Nc1ccc(Cl)c(NC(=O)c2cccc(OC)c2)c1,-80,1,80*,-3,-3,-2,2%
Cc1cccc(Nc2ccccc2C(=O)OCC(=O)N(C)C2CCS(=O)(=O)C2)c1C (centres undefined),-73,0,73*,1,4,-2,2%
CCc1noc(C)c1C(=O)Nc1cc(S(=O)(=O)N(CC)CC)ccc1N1CCOCC1,-11,0,11,-1,-12,-3,/
CCOC(=O)NC(=S)Nc1ccc(C(C)(C)C)cc1,-16,0,16,0,-15,-4,/
COc1ccc2c(c1)OC[C@H]1[C@H]2N2C(=O)c3cc(Cl)ccc3NC(=O)[C@@]2(C)[C@H]1c1ccccc1,-72,1,72*,/,2,3,-6%
CC(=O)NC(=S)Nc1ccc(NC(=S)NC(=O)/C=C/c2ccco2)cc1,-42,1,42,1,-5,5,/
CC(=O)Oc1ccc(C(=O)Cc2ccc3ccccc3n2)c(O)c1C,-71,0,?,-4,1,5,-3%
CCN(CC)CCN(C(=O)c1ccc(C(=O)c2ccccc2)cc1)c1nc2ccc(OC)cc2s1,-10,0,10,2,?,4,/
CC(Sc1nc2cc([N+](=O)[O-])ccc2n1-c1ccc(F)cc1)C(=O)NCc1ccc2c(c1)OCO2 (centres undefined),-82,-2,82*,1,-18,-13,-6%
CC(=O)Nc1cc(NC(C)=O)cc(C(=O)OCC(=O)N(c2ccccc2)C2CCS(=O)(=O)C2)c1 (centres undefined),12,0,-12,20,-12,-3,-3%
COc1ccc(CNC(=O)C(c2ccc(C)cc2)N(Cc2cccs2)C(=O)c2ccc3c(c2)OCCO3)cc1 (centres undefined),-26,-1,26,-2,-8,8,-1%
Cc1cc(C)cc(C(=O)N2CCCCC2)c1,-1,-1,1,-1,1,5,/
Cc1cccc(NC(=O)c2nc[nH]c2C(=O)Nc2cccc(C)c2)c1,-17,0,17,-4,-2,-1,/
Cc1ccc(NC(=O)c2cc(-c3ccco3)nc3ccccc23)cc1S(=O)(=O)N1CCOCC1,-102,1,102*,0,-11,0,0%
COc1ccccc1C(CC(=O)Nc1ccccc1C)c1ccc(OC(C)C)cc1 (centres undefined),-3,0,?,0,0,-5,1%
O=C(Nc1cccc(-c2csc(Nc3ccc(Cl)cc3)n2)c1)c1cccc(C(F)(F)F)c1,-110,-1,110*,/,1,4,2.1µM*
CCCCCCCCN1[C@@H](CC(=O)O)c2cc(C(F)(F)F)ccc2S1(=O)=O,2,0,-2,/,-3,2,/
SMILES,SR-BI uptake up,CDK5 inh,SR-BI HDL uptake,NSD2 inh,dFosB activator,DYRK1A inh,DiI quencher
CC(NC(=O)CN(c1ccccc1F)S(C)(=O)=O)c1ccccc1 (centres undefined),34,-1,-34,-2,2,-4,/
CCOC(=O)C1CCCN(S(=O)(=O)NC[C@H]2O[C@@H](n3cnc4c(N)ncnc43)[C@H](O)[C@@H]2O)C1 (some centres undefined),-81,-1,81*,/,-2,/,3%
COc1cccc(CN2CC(O)=C(c3nc(-c4ccc(Cl)cc4)cs3)C2=N)c1,-23,-2,23,-4,7,2,/
CCOC(=O)c1ccc(NC2=CC(=O)C(=O)c3ccccc32)cc1,-40,3,40,26,-21,-1,/
O=C(Nc1ccc(N2CCOCC2)cc1)c1cccc(S(=O)(=O)N2CCC(Cc3ccccc3)CC2)c1,-93,0,93*,-1,1,2,-15%
CCn1nc(C)c(CN2CCc3c([nH]c4ccccc34)C2c2ccc(F)c(OC)c2)c1C (centres undefined),-82,-2,82*,-3,5,9,-11%
Cc1cc2oc(=O)cc(-c3ccccc3)c2c(C)c1-c1ccc(C(F)(F)F)cc1,-74,5,?,/,0,3,-4%
Cc1ccc(C(=O)COc2cc(O)c3c(=O)cc(-c4ccccc4)oc3c2)cc1,-78,-5,78*,-4,-1,2,-4%
O=C1C2C3C=CC(C3)C2C(=O)N1c1cccc(N2C(=O)C3C4C=CC(C4)C3C2=O)n1 (centres undefined),2,-2,-2,-1,-2,/,-3%
C=CCOC(=O)c1[nH]c2c(c1C)C(=O)CC(c1cc(OC)c(OC)c(OC)c1)C2 (centres undefined),-72,3,72*,/,-4,1,-1%
CC1CCc2c(sc(Nc3nc4c(F)cccc4s3)c2C(N)=O)C1 (centres undefined),-80,4,80*,-2,-11,5,3.3µM*
CCOC(=O)/C=C1/SCC(=O)N1CC(=O)NC12CC3CC(CC(C3)C1)C2,-3,-4,3,1,-5,1,/
COc1ccccc1N(C)S(=O)(=O)c1ccc(C(=O)Nc2ccc(N3CCOCC3)cc2)cc1,-54,-1,54,3,-18,-1,/
CCn1c(=O)c2sccc2n(CC(=O)NC2CCCCC2)c1=O,/,0,/,-3,4,-3,/
COc1ccc([C@H]2/C=C\CN(S(=O)(=O)c3ccc4ccccc4c3)[C@@H](C)C(=O)N2Cc2ccc(F)cc2)cc1,-72,0,72*,/,-7,0,-1%

# Screens as filed in PubChem BioAssay.
